pIC50, pKi: −log10 of the molar value. Calls of active or inactive are those of the source. The rule behind the calls is not given here.
What was measured:
[1] = tested on: Escherichia coli B; experiment: Inhibition of Escherichia coli B thymidine kinase using [2-14C]-thymidine as substrate assessed as formation of [14C]-TMP at 0.5 mM after 10 mins by liquid scintillation spectrometric analysis relative to control
How it was run: (§1)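 E. coli thymidine kinase (fraction V, purified from frozen cells; 7.2 × 10⁻⁶ units per assay) in Tris-HCl 71 mM, MgCl2 2.85 mM, MnCl2 0.71 mM, ATP 5.7 mM, BSA and [2-14C]thymidine 82 μM with test compound. The mixture was held at 37 °C for 10 min, then boiled. [14C]TMP was resolved by paper electrophoresis (pH 7.6) and scintillation-counted, with the unincubated blank subtracted.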

[2] = tested on: Escherichia coli B; experiment: Inhibition of Escherichia coli B thymidine kinase using [2-14C]-thymidine as substrate assessed as formation of [14C]-TMP at 1 mM after 10 mins by liquid scintillation spectrometric analysis relative to control; how it was run: as §1
[3] = tested on: Escherichia coli B; experiment: Activation of Escherichia coli B thymidine kinase using [2-14C]-thymidine as substrate assessed as formation of [14C]-TMP at 0.1 mM after 10 mins by liquid scintillation spectrometric analysis relative to control; how it was run: as §1
[4] = tested on: Escherichia coli B; experiment: Activation of Escherichia coli B thymidine kinase using [2-14C]-thymidine as substrate assessed as formation of [14C]-TMP at 2 mM after 10 mins by liquid scintillation spectrometric analysis relative to control; how it was run: as §1
[5] = tested on: Escherichia coli B; experiment: Activation of Escherichia coli B thymidine kinase using [2-14C]-thymidine as substrate assessed as formation of [14C]-TMP at 8 mM after 10 mins by liquid scintillation spectrometric analysis relative to control; how it was run: as §1
[6] = tested on: Escherichia coli B; experiment: Inhibition of Escherichia coli B thymidine kinase using [2-14C]-thymidine as substrate assessed as formation of [14C]-TMP at 2 mM after 10 mins by liquid scintillation spectrometric analysis relative to control; how it was run: as §1
[7] = Competitive inhibition of Escherichia coli B thymidine kinase using [2-14C]-thymidine as substrate assessed as formation of [14C]-TMP after 10 mins by Lineweaver-Burk double reciprocal plot analysis; conditions: read-out: Ki(app)
How it was run: (§2)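 Fraction V E. coli thymidine kinase was assayed with MgATP 5.7 mM and Mg/Mn salts in Tris-HCl at 37 °C for 10 min, reading [14C]TMP after electrophoresis. Four or more thymidine levels (20–160 μM) were used at each of two inhibitor levels plus an inhibitor-free control, all in duplicate. Ki (competitive) or I50 (noncompetitive) came from replots of Lineweaver-Burk slopes against inhibitor concentration, reproducible to ±7%.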

[8] = Non-competitive inhibition of Escherichia coli B thymidine kinase using [2-14C]-thymidine as substrate assessed as formation of [14C]-TMP after 10 mins by Lineweaver-Burk double reciprocal plot analysis; conditions: read-out: I50; how it was run: as §2
[9] = tested on: Escherichia coli B; experiment: Inhibition of Escherichia coli B thymidine kinase using [2-14C]-thymidine as substrate assessed as formation of [14C]-TMP at 4 mM after 10 mins by liquid scintillation spectrometric analysis relative to control; how it was run: as §1
[10] = tested on: Escherichia coli B; experiment: Inhibition of Escherichia coli B thymidine kinase using [2-14C]-thymidine as substrate assessed as formation of [14C]-TMP at 8 mM after 10 mins by liquid scintillation spectrometric analysis relative to control; how it was run: as §1
[11] = tested on: Escherichia coli B; experiment: Activity of Escherichia coli B thymidine kinase assessed as [14C]-TMP formation at 775 uM after 1 hr by liquid scintillation spectrometric analysis relative to thymidine; conditions: tested as the 14C-labelled form
[12] = tested on: Escherichia coli B; experiment: Activation of Escherichia coli B thymidine kinase using [2-14C]-thymidine as substrate assessed as formation of [14C]-TMP at 0.5 mM after 10 mins by liquid scintillation spectrometric analysis relative to control; how it was run: as §1
[13] = tested on: Escherichia coli B; experiment: Inhibition of Escherichia coli B thymidine kinase using [2-14C]-thymidine as substrate assessed as formation of [14C]-TMP at 16 mM after 10 mins by liquid scintillation spectrometric analysis relative to control; how it was run: as §1
[14] = tested on: Escherichia coli B; experiment: Non-competitive inhibition of Escherichia coli B thymidine kinase using [2-14C]-thymidine as substrate assessed as formation of [14C]-TMP at 16 mM after 10 mins by Lineweaver-Burk double reciprocal plot analysis
[15] = tested on: Escherichia coli B; experiment: Activation of Escherichia coli B thymidine kinase using [2-14C]-thymidine as substrate assessed as formation of [14C]-TMP at 1 mM after 10 mins by liquid scintillation spectrometric analysis relative to control; how it was run: as §1
[16] = tested on: Escherichia coli B; experiment: Activity of Escherichia coli B thymidine kinase assessed as [14C]-TMP formation at 500 uM after 1 hr by liquid scintillation spectrometric analysis; conditions: tested as the 14C-labelled form
[17] = tested on: Escherichia coli B; experiment: Activity of Escherichia coli B thymidine kinase assessed as [14C]-TMP formation at 450 uM after 1 hr by liquid scintillation spectrometric analysis; conditions: tested as the 14C-labelled form

CCn1c(=O)ccn([C@H]2C[C@H](O)[C@@H](CO)O2)c1=O
inhibition [1]: 12% | inhibition [2]: 22%

CCCn1c(=O)c(C)cn([C@H]2C[C@H](O)[C@@H](CO)O2)c1=O
inhibition [1]: 28% | inhibition [2]: 39%

CC[S+]([O-])C[C@H]1O[C@@H](n2cc(C)c(=O)[nH]c2=O)C[C@@H]1O (stereo partly specified)
Activity [3]: -5% | Activity [4]: -4% | Activity [5]: 22%

CC(=O)N(C)CCCCN(C)C[C@H]1O[C@@H](n2cc(C)c(=O)[nH]c2=O)C[C@@H]1O
inhibition [6]: 14% | inhibition [2]: 14%

CC(=O)Nc1cn([C@H]2C[C@H](O)[C@@H](CO)O2)c(=O)[nH]c1=O
inhibition [1]: 15% | inhibition [6]: 15%

Cc1cn([C@H]2C[C@H](O)[C@@H](CN)O2)c(=O)[nH]c1=O
pKi [7]: 3.49

CCCCCn1c(=O)c(C)cn([C@H]2C[C@H](O)[C@@H](CO)O2)c1=O
inhibition [1]: 45% | inhibition [2]: 59% | pIC50 [8]: 3.19

CC(=O)NCC(O)[C@H]1O[C@@H](n2cc(C)c(=O)[nH]c2=O)C[C@@H]1O (stereo in doubt; 4a)
pKi [7]: 2.90

O=c1ccn([C@H]2C[C@H](O)[C@@H](CO)O2)c(=O)[nH]1 [DEOXYURIDINE]
pKi [7]: 3.54

Nc1ccn([C@H]2C[C@H](O)[C@@H](CO)O2)c(=O)n1
inhibition [1]: 0% | inhibition [6]: 0%

CCNC[C@H]1O[C@@H](n2cc(C)c(=O)[nH]c2=O)C[C@@H]1O
inhibition [9]: 28% | inhibition [10]: 36%

Nc1cn([C@H]2C[C@H](O)[C@@H](CO)O2)c(=O)[nH]c1=O
pIC50 [8]: 1.55

CCCCNC[C@H]1O[C@@H](n2cc(C)c(=O)[nH]c2=O)C[C@@H]1O
inhibition [1]: 9% | inhibition [6]: 12%

CC(=O)N[C@H]1C[C@H](n2cc(C)c(=O)[nH]c2=O)O[C@@H]1CO
pIC50 [8]: 2.21

CC(=O)NC[C@H]1O[C@@H](n2cc(C)c(=O)[nH]c2=O)C[C@@H]1O
inhibition [1]: 0% | inhibition [2]: 0%

CCn1c(=O)c(C)cn([C@H]2C[C@H](O)[C@@H](CO)O2)c1=O
inhibition [1]: 30% | inhibition [2]: 44% | pIC50 [8]: 2.90

CC(=O)NCc1cn([C@H]2C[C@H](O)[C@@H](CO)O2)c(=O)[nH]c1=O
Activity [11]: < 0.021%

Cc1cn([C@H]2C[C@H](O)[C@@H](CSCCCC(=O)O)O2)c(=O)[nH]c1=O
Activity [3]: 61% | Activity [12]: 60% | Activity [4]: 62% | Activity [5]: 35%

CCS[C@H]1C[C@H](n2cc(C)c(=O)[nH]c2=O)O[C@@H]1CO
pIC50 [8]: 3.49

CCOC1N([C@H]2C[C@H](O)[C@@H](CO)O2)C(=O)NC(=O)C1(C)Br (single isomer, unassigned)
inhibition [6]: 11% | inhibition [13]: 17% | inhibition [14]: inactive

CCCCCCNC[C@H]1O[C@@H](n2cc(C)c(=O)[nH]c2=O)C[C@@H]1O
pKi [7]: 2.59

CCSC[C@H]1O[C@@H](n2cc(C)c(=O)[nH]c2=O)C[C@@H]1O
Activity [3]: 70% | Activity [12]: 63% | Activity [4]: 46%

CCC(=O)NCC(O)[C@H]1O[C@@H](n2cc(C)c(=O)[nH]c2=O)C[C@@H]1O (single isomer, unassigned; less polar)
pKi [7]: 3.07

CC(=O)N(C)CCN(C)C[C@H]1O[C@@H](n2cc(C)c(=O)[nH]c2=O)C[C@@H]1O
inhibition [6]: 0% | inhibition [2]: 0%

Cc1cn([C@H]2C[C@H](O)[C@@H](CSCCC(=O)O)O2)c(=O)[nH]c1=O
Activity [3]: 120% | Activity [12]: 126% | Activity [4]: 125% | Activity [5]: 106%

CCC(=O)NCC(O)[C@H]1O[C@@H](n2cc(C)c(=O)[nH]c2=O)C[C@@H]1O (single isomer, unassigned; more polar)
pKi [7]: 2.18

CCOC1N([C@H]2C[C@H](O)[C@@H](CO)O2)C(=O)NC(=O)C1(C)Br (single isomer, unassigned; less polar)
inhibition [13]: 0% | inhibition [14]: inactive

CCCC(=O)NC[C@H]1O[C@@H](n2cc(C)c(=O)[nH]c2=O)C[C@@H]1O
inhibition [1]: 0% | inhibition [2]: 0%

Cc1cn([C@H]2C[C@H](O)[C@@H](C[S+]([O-])CCC(=O)O)O2)c(=O)[nH]c1=O (stereo partly specified)
Activity [3]: -2% | Activity [12]: -1% | Activity [4]: 42% | Activity [5]: 65%

CCNc1ccn([C@H]2C[C@H](O)[C@@H](CO)O2)c(=O)n1
inhibition [1]: 0% | inhibition [6]: 0%

CC(=O)N(C)CCCCCCN(C)C[C@H]1O[C@@H](n2cc(C)c(=O)[nH]c2=O)C[C@@H]1O
inhibition [6]: 14% | inhibition [2]: 14%

N#Cc1cn([C@H]2C[C@H](O)[C@@H](CO)O2)c(=O)[nH]c1=O
inhibition [1]: 23% | inhibition [6]: 40%

NCc1cn([C@H]2C[C@H](O)[C@@H](CO)O2)c(=O)[nH]c1=O
inhibition [1]: 14% | inhibition [2]: 25%

Cc1cn([C@H]2C[C@H](O)[C@@H](CSCCO)O2)c(=O)[nH]c1=O
Activity [12]: 15% | Activity [15]: 28% | Activity [4]: 25%

Cc1cn([C@H]2C[C@H](N)[C@@H](CO)O2)c(=O)[nH]c1=O [3-AMINO- 3-DEOXYTHYMIDINE]
pIC50 [8]: 2.56

CC(=O)NCCC(=O)Nc1cn([C@H]2C[C@H](O)[C@@H](CO)O2)c(=O)[nH]c1=O
inhibition [1]: 0% | inhibition [6]: 0%

CCNc1cn([C@H]2C[C@H](O)[C@@H](CO)O2)c(=O)[nH]c1=O
inhibition [1]: 0% | inhibition [6]: 0%

CC(=O)NCC(O)[C@H]1O[C@@H](n2cc(C)c(=O)[nH]c2=O)C[C@@H]1O (stereo partly specified)
Activity [16]: inactive | Activity [17]: inactive

CCCn1c(=O)ccn([C@H]2C[C@H](O)[C@@H](CO)O2)c1=O
inhibition [1]: 18% | inhibition [2]: 35%

CC(=O)NCC(O)[C@H]1O[C@@H](n2cc(C)c(=O)[nH]c2=O)C[C@@H]1O (mixture of isomers)
pKi [7]: 2.70

O=c1ccn([C@@H]2O[C@H](CO)[C@@H](O)[C@H]2O)c(=O)[nH]1 [URIDINE]
pIC50 [8]: 1.32

Source: ChEMBL document CHEMBL3244008, “Design of species- or isozyme-specific enzyme inhibitors. 2. Differences between a bacterial and a mammalian thymidine kinase in the effect of thymidine substituents on affinity for the thymidine site” (J Med Chem, 1979)
